Laboratory results: ChEMBL document CHEMBL4765334, “Chemical profiling of HIV-1 capsid-targeting antiviral PF74” (Eur J Med Chem, 2020)
pEC50: −log10 of the molar value.

Tests used:
[1] = tested on: Human immunodeficiency virus 1; test: Antiviral activity against HIV1 NL4-3 infected in human TZM-GFP cells assessed as number of GFP positive cells incubated for 48 hrs by imaging reader; type: functional, organism-based; conditions: Human immunodeficiency virus 1, NL4-3, TZM
Outline: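 TZM-GFP cells seeded 1 × 10^4/well and given increasing compound concentrations 24 h later; infected with HIV-1 NL4-3 (MOI = 1) after a further 24 h. Read-out after 48 h: GFP-positive cell counts (LTR-driven) versus DMSO controls. EC50 fitted as log(inhibitor) vs normalized response, variable slope, per experiment and averaged; mean ± SD, duplicates, at least two independent experiments.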

TZM = test: Cytotoxicity against human TZM-GFP cells incubated for 72 hrs by XTT assay; type: cell-based; conditions: tzm, 72 h
Outline: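 TZM-GFP cells seeded at 1 × 10^4 per well and exposed continuously to increasing compound concentrations for 72 h. Viable cell number read by XTT proliferation kit. CC50 fitted as log(inhibitor) vs normalized response, variable slope, per independent assay and averaged. Run in duplicate, at least two independent experiments, reported as mean ± standard deviation.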

[2] = tested on: Human immunodeficiency virus 1; test: Binding affinity to covalently-crosslinked hexameric HIV1 capsid protein A14C/E45C/W184A/M185A mutant expressed in Escherichia coli BL21(DE3)RIL assessed as change in melting temperature at 20 uM incubated for 30 mins by thermal shift dye based fluorescence analysis
Outline: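 Thermal shift: 15 μM CA121 in 50 mM sodium phosphate pH 8.0 with Sypro Orange and compound at 20 μM final or DMSO control. Heated 25 to 95 °C at 0.2 °C/10 s; fluorescence Ex 475–500, Em 520–590 nm. ΔTm = Tm(compound) − T0(DMSO) for CA hexamer melting.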

## CC(C)n1cc(CC(=O)N[C@@H](Cc2ccccc2)C(=O)N(C)c2ccc(Cl)cc2)c2ccccc21
[1]
  pEC50: 6.49
TZM
  CC50: 10 µM
[2]
  ΔTm: 7.1 °C

## CCn1c(C)c(CC(=O)N[C@@H](Cc2ccccc2)C(=O)N(C)c2cccc(F)c2)c2ccccc21
[1]
  pEC50: 6.48
TZM
  CC50: 20 µM
[2]
  ΔTm: 10.8 °C

## Cc1[nH]c2ccccc2c1CC(=O)N[C@@H](Cc1ccccc1)C(=O)N(C)c1cccc(F)c1
[1]
  pEC50: 6.16
TZM
  CC50: > 50 µM
[2]
  ΔTm: 6.2 °C

## Cc1[nH]c2ccccc2c1CC(=O)N[C@@H](Cc1ccccc1)C(=O)Nc1nc2ccccc2[nH]1
[1]
  pEC50: 4.96
TZM
  CC50: 15 µM
[2]
  ΔTm: -0.6 °C

## O=C(Cc1c[nH]c2ccccc12)N[C@@H](Cc1ccccc1)C(=O)NCc1cccc2[nH]ccc12
[1]
  pEC50: < 4.70
TZM
  CC50: < 100 µM
[2]
  ΔTm: 0.5 °C

## CN(C(=O)[C@H](Cc1ccccc1)NC(=O)Cc1c[nH]c2ccccc12)c1cccnc1
[1]
  pEC50: < 4.70
TZM
  CC50: > 100 µM
[2]
  ΔTm: -0.8 °C

## Cc1c(CC(=O)N[C@@H](Cc2ccccc2)C(=O)N(C)c2ccc(Cl)cc2)c2ccccc2n1C(C)C
[1]
  pEC50: 6.82
TZM
  CC50: 14 µM
[2]
  ΔTm: 8.5 °C

## CCn1c(C)c(CC(=O)N[C@@H](Cc2ccccc2)C(=O)N(C)c2ccc(Cl)cc2)c2ccccc21
[1]
  pEC50: 6.62
TZM
  CC50: 27 µM
[2]
  ΔTm: 11.9 °C

## Cc1[nH]c2ccccc2c1CC(=O)N[C@@H](Cc1ccccc1)C(=O)N(C)c1cccnc1
[1]
  pEC50: < 4.70
TZM
  CC50: > 100 µM
[2]
  ΔTm: 0 °C

## O=C(Cc1c[nH]c2ccccc12)N[C@@H](Cc1ccccc1)C(=O)Nc1ccccc1
[1]
  pEC50: < 4.70
TZM
  CC50: 96 µM
[2]
  ΔTm: 0 °C

## CCN(C(=O)[C@H](Cc1ccccc1)NC(=O)Cc1c[nH]c2ccccc12)c1ccccc1
[1]
  pEC50: 6.36
TZM
  CC50: 70 µM
[2]
  ΔTm: 6.4 °C

## CCN(C(=O)[C@H](Cc1ccccc1)NC(=O)Cc1cn(C(C)C)c2ccccc12)c1ccccc1
[1]
  pEC50: 6.06
TZM
  CC50: 15 µM
[2]
  ΔTm: 5.7 °C

## CN(C(=O)[C@H](Cc1ccccc1)NC(=O)Cc1c[nH]c2ccccc12)c1ccc(Cl)cc1
[1]
  pEC50: 6.35
TZM
  CC50: < 50 µM
[2]
  ΔTm: 4.6 °C

## CN(C(=O)[C@H](Cc1ccccc1)NC(=O)Cc1c[nH]c2ccccc12)c1cccc(Br)c1
[1]
  pEC50: 5.70
TZM
  CC50: < 50 µM
[2]
  ΔTm: 3.5 °C

## Cc1[nH]c2ccccc2c1CC(=O)N[C@@H](Cc1ccccc1)C(=O)Nc1ccccc1
[1]
  pEC50: < 4.70
TZM
  CC50: 40 µM
[2]
  ΔTm: 0.7 °C

## Cc1[nH]c2ccccc2c1CC(=O)N[C@@H](Cc1ccccc1)C(=O)Nc1ccc(C#N)cc1
[1]
  pEC50: < 4.70
TZM
  CC50: > 100 µM
[2]
  ΔTm: -0.6 °C

## O=C(Cc1c[nH]c2ccccc12)N[C@@H](Cc1ccccc1)C(=O)Nc1nc2ccccc2[nH]1
[1]
  pEC50: < 4.70
TZM
  CC50: 44 µM
[2]
  ΔTm: -0.6 °C

## Cc1cc(NC(=O)[C@H](Cc2ccccc2)NC(=O)Cc2c(C)[nH]c3ccccc23)n[nH]1
[1]
  pEC50: < 4.70
TZM
  CC50: > 100 µM
[2]
  ΔTm: 0 °C

## Cc1cc(NC(=O)[C@H](Cc2ccccc2)NC(=O)Cc2c[nH]c3ccccc23)n[nH]1
[1]
  pEC50: < 4.70
TZM
  CC50: > 100 µM
[2]
  ΔTm: 0 °C

## Cc1c(CC(=O)N[C@@H](Cc2ccccc2)C(=O)N(C)c2cccc(Cl)c2)c2ccccc2n1C(C)C
[1]
  pEC50: 6.44
TZM
  CC50: 14 µM
[2]
  ΔTm: 5.5 °C

## CCn1cc(CC(=O)N[C@@H](Cc2ccccc2)C(=O)N(C)c2ccc(C)cc2)c2ccccc21
[1]
  pEC50: 6.47
TZM
  CC50: 14 µM
[2]
  ΔTm: 8.6 °C

## CCn1c(C)c(CC(=O)N[C@@H](Cc2ccccc2)C(=O)N(C)c2ccc(C)cc2)c2ccccc21
[1]
  pEC50: 6.64
TZM
  CC50: 18 µM
[2]
  ΔTm: 11 °C

## O=C(Cc1c[nH]c2ccccc12)N[C@@H](Cc1ccccc1)C(=O)Nc1ccc2ncsc2c1
[1]
  pEC50: < 4.70
TZM
  CC50: 68 µM
[2]
  ΔTm: 0 °C

## Cc1[nH]c2ccccc2c1CC(=O)N[C@@H](Cc1ccccc1)C(=O)NC(c1ccccc1)c1ccccc1
[1]
  pEC50: < 4.70
TZM
  CC50: > 100 µM
[2]
  ΔTm: 0 °C

## O=C(Cc1c[nH]c2ccccc12)N[C@@H](Cc1ccccc1)C(=O)Nc1cccc(-c2nnn[nH]2)c1
[1]
  pEC50: < 4.70
TZM
  CC50: > 100 µM
[2]
  ΔTm: -0.7 °C

## Cc1[nH]c2ccccc2c1CC(=O)N[C@@H](Cc1ccccc1)C(=O)Nc1ccc2ncsc2c1
[1]
  pEC50: 5.00
TZM
  CC50: 49 µM
[2]
  ΔTm: 1.4 °C

## CC(C)n1cc(CC(=O)N[C@@H](Cc2ccccc2)C(=O)N(C)c2cccc(F)c2)c2ccccc21
[1]
  pEC50: 6.49
TZM
  CC50: 12 µM
[2]
  ΔTm: 5.8 °C

## Cc1[nH]c2ccccc2c1CC(=O)N[C@@H](Cc1ccccc1)C(=O)NC12CC3CC(CC(C3)C1)C2
[1]
  pEC50: < 4.70
TZM
  CC50: > 100 µM
[2]
  ΔTm: -0.8 °C

## Cc1cc(N(C)C(=O)[C@H](Cc2ccccc2)NC(=O)Cc2c(C)[nH]c3ccccc23)n[nH]1
[1]
  pEC50: < 4.70
TZM
  CC50: < 100 µM
[2]
  ΔTm: 0 °C

## CCn1c(C)c(CC(=O)N[C@@H](Cc2ccccc2)C(=O)N(C)c2cccc(Cl)c2)c2ccccc21
[1]
  pEC50: 6.31
TZM
  CC50: 16 µM
[2]
  ΔTm: 9.2 °C

## Cc1c(CC(=O)N[C@@H](Cc2ccccc2)C(=O)N(C)c2cccc(F)c2)c2ccccc2n1C(C)C
[1]
  pEC50: 6.54
TZM
  CC50: 17 µM
[2]
  ΔTm: 7 °C

## Cc1[nH]c2ccccc2c1CC(=O)N[C@@H](Cc1ccccc1)C(=O)Nc1ccc(Cl)cc1
[1]
  pEC50: < 4.70
TZM
  CC50: > 100 µM
[2]
  ΔTm: 0 °C

## O=C(Cc1c[nH]c2ccccc12)N[C@@H](Cc1ccccc1)C(=O)O
[1]
  pEC50: < 4.70
TZM
  CC50: > 50 µM
[2]
  ΔTm: -0.6 °C

## CCN(C(=O)[C@H](Cc1ccccc1)NC(=O)Cc1c(C)n(CC)c2ccccc12)c1ccccc1
[1]
  pEC50: 6.25
TZM
  CC50: 20 µM
[2]
  ΔTm: 10 °C

## CCn1cc(CC(=O)N[C@@H](Cc2ccccc2)C(=O)N(C)c2ccc(Cl)cc2)c2ccccc21
[1]
  pEC50: 6.60
TZM
  CC50: 16 µM
[2]
  ΔTm: 8.6 °C

## Cc1[nH]c2ccccc2c1CC(=O)N[C@@H](Cc1ccccc1)C(=O)N(C)c1cccnn1
[1]
  pEC50: 5.43
TZM
  CC50: > 100 µM
[2]
  ΔTm: 3.2 °C

## Cc1[nH]c2ccccc2c1CC(=O)N[C@@H](Cc1ccccc1)C(=O)Nc1cccc(C#N)c1
[1]
  pEC50: < 4.70
TZM
  CC50: > 100 µM
[2]
  ΔTm: -0.5 °C

## CCn1cc(CC(=O)N[C@@H](Cc2ccccc2)C(=O)N(C)c2cccc(F)c2)c2ccccc21
[1]
  pEC50: 6.08
TZM
  CC50: 31 µM
[2]
  ΔTm: 5.9 °C

## Cc1[nH]c2ccccc2c1CC(=O)N[C@@H](Cc1ccccc1)C(=O)Nc1cccnn1
[1]
  pEC50: < 4.70
TZM
  CC50: > 100 µM
[2]
  ΔTm: 0 °C

## O=C(Cc1c[nH]c2ccccc12)N[C@@H](Cc1ccccc1)C(=O)Nc1cccnn1
[1]
  pEC50: < 4.70
TZM
  CC50: > 100 µM
[2]
  ΔTm: 0.8 °C

## CN(C(=O)[C@H](NC(=O)Cc1c[nH]c2ccccc12)c1ccccc1)c1ccccc1
[1]
  pEC50: < 4.70
TZM
  CC50: > 50 µM
[2]
  ΔTm: 1.5 °C

## O=C(Cc1c[nH]c2ccccc12)N[C@@H](Cc1ccccc1)C(=O)NC(c1ccccc1)c1ccccc1
[1]
  pEC50: < 4.70
TZM
  CC50: > 100 µM
[2]
  ΔTm: -1.6 °C

## Cc1[nH]c2ccccc2c1CC(=O)N[C@@H](Cc1ccccc1)C(=O)NCc1cccc2[nH]ccc12
[1]
  pEC50: < 4.70
TZM
  CC50: 36 µM
[2]
  ΔTm: 0 °C

## Cc1ccc(N(C)C(=O)[C@H](Cc2ccccc2)NC(=O)Cc2c(C)n(C(C)C)c3ccccc23)cc1
[1]
  pEC50: 6.20
TZM
  CC50: 10 µM
[2]
  ΔTm: 8.4 °C

## Cc1[nH]c2ccccc2c1CC(=O)N[C@@H](Cc1ccccc1)C(=O)N(C)c1cccc(C(F)(F)F)c1
[1]
  pEC50: 6.24
TZM
  CC50: 18 µM
[2]
  ΔTm: 5.4 °C
